We go through 8 compounds from ChEMBL document CHEMBL2396639, “Peptidomimetic modification improves cell permeation of bivalent farnesyltransferase inhibitors” (Bioorg Med Chem, 2013).

For data set [1], the system named is T-24. The experiment in a line: Inhibition of GGTase1-mediated prenylation in human T24 cells assessed as inhibition of Rap1A processing at 10 to 100 uM treated twice on day 1 and day 3 followed by incubation for 4 days by Western blot analysis. Format: cell-based. Put shortly: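 T24 cells grown in MEM with 10% bovine serum. Treated twice with compound at 10, 30 and 100 μM, or DMSO control, then harvested on day 4 and lysed. Lysate (5 µg) run on 12.5% SDS-PAGE, transferred to PVDF, probed with anti-Rap1A. Geranylgeranylation read as shift from processed to unprocessed Rap1A band, detected by HRP anti-rabbit IgG with ECL.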

For data set [2], the target named is T1, Protein farnesyltransferase (Homo sapiens, UniProt P49354+P49356). The experiment in a line: Inhibition of FTase-mediated prenylation in human A549 cells assessed as inhibition of HDJ-2 processing at 10 to 100 uM treated twice on day 1 and day 3 followed by incubation for 4 days by Western blot analysis. The format is cell-based. Put shortly:
(§1)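 T24 cells (MEM) or A549 cells (RPMI 1640), each with 10% bovine serum. Cells treated twice with compound at 10, 30 and 100 μM, or DMSO control, then harvested on day 4 and lysed in Tris pH 7.6/Triton X-100 buffer. Lysate (5 µg) run on 7.5% SDS-PAGE, transferred to PVDF, probed with anti-HDJ-2. Read as band shift from processed to unprocessed HDJ-2, detected by HRP anti-rabbit IgG with ECL.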
Background: Immunoblotting shows a protein as a band on a membrane.

In data set [3] the target is T1, Protein farnesyltransferase. The experiment in a line: Inhibition of FTase-mediated prenylation in human T24 cells assessed as inhibition of HDJ-2 processing at 10 to 100 uM treated twice on day 1 and day 3 followed by incubation for 4 days by Western blot analysis. The settings on record: T-24. The format is cell-based. In a few lines:
as §1

Data set [4] has the same target. The experiment in a line: Inhibition of recombinant FTase (unknown origin)-mediated K-Ras4B model peptide KKKKKKSK(Dans)TKCVIM farnesylation by fluorescence plate reader analysis in presence of FPP. Format: protein-complex assay. Put shortly: (§2)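 Recombinant mammalian FTase (50 nM) with dansylated K-Ras4B peptide (1 μM) and FPP (5 μM). Compound tested at 0–500 μM in 50 mM Tris HCl pH 7.5 at 30 °C. Reagents spotted separately, and buffer addition starts the reaction. Fluorescence (ex 340/em 520 nm) followed for 5 min on a plate reader, n = 3. IC50 converted to Ki by Cheng-Prusoff with peptide Km 0.033 μM.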

The target is the same in data set [5]. Nature of the data set: Inhibition of FTase (unknown origin)-mediated K-Ras4B model peptide KKKKKKSK(Dans)TKCVIM farnesylation by microplate reader analysis. Format: protein-complex assay. Put shortly:
as §2

Data set [6] in a line: Drug uptake in human A549 cell nucleus at 25 uM after 3 hrs by confocal microscopy. Format: ADME, cell-based. The settings on record: a549, 3 h. Put shortly:
(§3)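 A549 cells grown in RPMI 1640 with 10% heat-inactivated FBS at 37 °C, 5% CO2. Seeded on glass dish at 1×10^5 cells/mL, adhered overnight. Fluorescent BODIPY-labelled compound added from DMSO stock at 25 μM (0.1% DMSO final), 3 h at 37 °C. Cells washed four times with PBS, covered with Opti-MEM, imaged by laser scanning confocal microscopy.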

A short description of data set [7]: Drug uptake in human A549 cell cytosol at 25 uM after 3 hrs by confocal microscopy. Format: ADME, cell-based. Put shortly: as §3
Data set [8] has as its system A549. Nature of the data set: Drug uptake in human A549 cells assessed as accumulation on plasma membrane at 25 uM after 3 hrs by confocal microscopy. Conditions: a549, 3 h. Format: ADME, cell-based. Put shortly:
as §3

Data set [9] concerns A549. Nature of the data set: Cellular uptake in human A549 cells at 25 uM after 3 hrs by confocal microscopy. The format is ADME, cell-based. The settings on record: a549, 3 h. Put shortly:
as §3

SMILES strings stand for the structures. The source made the active and inactive calls. The rule behind the calls is not given here. Residues, ends and D or L forms follow the SMILES beside them. *: point of attachment. X1 = NCC(CN)CCOc1cc(C(=O)*)cc(OCCC(CN)CN)c1OCCC(CN)CN; Ahx = NCCCCCC(=O)O

`COC(=O)[C@H](CCSC)NC(=O)c1ccc(NC[C@H](CS)NC(=O)CCCCCNC(=O)c2cc(OCCC(CN)CN)c(OCCC(CN)CN)c(OCCC(CN)CN)c2)cc1`: in data set [1], the inhibition entry was “inactive”. Moreover, the inhibition entry in data set [2] and in data set [3] was “Active” throughout. In the case of `CC[C@H](C)[C@H](NC(=O)[C@@H](NC(=O)[C@H](CS)NC(=O)CCCCCNC(=O)c1cc(OCCC(CN)CN)c(OCCC(CN)CN)c(OCCC(CN)CN)c1)C(C)C)C(=O)N[C@@H](CCSC)C(=O)O` ({X1-Ahx}-CVIM-OH), the figures for the inhibition constant (Ki) in data set [4] and in [5] were 15 nM and 5 nM, respectively. Further, in data set [2], the inhibition entry is “inactive”. `CSCC[C@H](NC(=O)c1ccc(NC[C@H](CS)NC(=O)CCCCCNC(=O)c2cc(OCCC(CN)CN)c(OCCC(CN)CN)c(OCCC(CN)CN)c2)cc1)C(=O)O`: the inhibition constant (Ki) – broadly, a dissociation constant, usually derived from enzyme kinetics or from competition with a known ligand – in data set [4] amounted to 837 nM. On to `COC(=O)[C@H](CCSC)NC(=O)c1ccc(NC[C@H](CS)NC(=O)CCNC(=O)[C@H](CCCCNC(=O)CCC2=C3C(C)=CC(C)=[N+]3[B-](F)(F)n3c(C)cc(C)c32)NC(=O)c2cc(OCCC(CN)CN)c(OCCC(CN)CN)c(OCCC(CN)CN)c2)cc1`, for which the results for the Drug uptake entry in [6] and in data set [7] were “Not Active” and “Active”, respectively.

Turning to `CC[C@H](C)[C@H](NC(=O)[C@@H](NC(=O)[C@H](CS)NC(=O)CCNC(=O)[C@H](CCCCNC(=O)CCC1=C2C(C)=CC(C)=[N+]2[B-](F)(F)n2c(C)cc(C)c21)NC(=O)c1cc(OCCC(CN)CN)c(OCCC(CN)CN)c(OCCC(CN)CN)c1)C(C)C)C(=O)N[C@@H](CCSC)C(=O)O`, the Drug uptake result in data set [8] is given as “Not Active”. With `CC[C@H](C)[C@H](NC(=O)[C@@H](NC(=O)[C@@H](N)CS)C(C)C)C(=O)N[C@@H](CCSC)C(=O)O`, the Ki in data set [5] amounted to 1100 nM. As for `CC1=CC(C)=[N+]2C1=C(CCC(=O)NCCCC[C@H](NC(=O)c1cc(OCCC(CN)CN)c(OCCC(CN)CN)c(OCCC(CN)CN)c1)C(=O)O)c1c(C)cc(C)n1[B-]2(F)F`, the Drug uptake result in data set [9] is reported as “Active”. As to `CSCC[C@H](NC(=O)c1ccc(NC[C@@H](N)CS)cc1)C(=O)O`, the Ki in data set [4] was determined as 785 nM.
